From ChEMBL document CHEMBL1126874, “Synthesis of structural analogs of leukotriene B4 and their receptor binding activity” (J Med Chem, 1993)

Tests used:
[1] = Agonist-induced calcium mobilization using human polymorphonuclear leukocytes; set-up: concentration or dose not given beside the values
[2] = target: Leukotriene B4 receptor 1 (Homo sapiens, UniProt Q15722); assay: Inhibition of [3H]- LTB4 binding on human whole cells
Method in brief: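 Intact DMSO-differentiated (1.3%, 3-4 days) human U-937 cells, or isolated human peripheral blood PMNs, 10⁶ cells, incubated in HBSS with 0.1% ovalbumin, 0.2 nM [³H]LTB₄ and compound (0.1 nM-10 μM, 5-8 concentrations in duplicate) for 20 min at 0 °C. Nonspecific binding measured with 1 μM unlabeled LTB₄. Filtration, scintillation counting. Ki from IC50 by Cheng-Prusoff; mean of ≥2 assays.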

Chain of Leukotriene B4 receptor 1 (Q15722 whole entry): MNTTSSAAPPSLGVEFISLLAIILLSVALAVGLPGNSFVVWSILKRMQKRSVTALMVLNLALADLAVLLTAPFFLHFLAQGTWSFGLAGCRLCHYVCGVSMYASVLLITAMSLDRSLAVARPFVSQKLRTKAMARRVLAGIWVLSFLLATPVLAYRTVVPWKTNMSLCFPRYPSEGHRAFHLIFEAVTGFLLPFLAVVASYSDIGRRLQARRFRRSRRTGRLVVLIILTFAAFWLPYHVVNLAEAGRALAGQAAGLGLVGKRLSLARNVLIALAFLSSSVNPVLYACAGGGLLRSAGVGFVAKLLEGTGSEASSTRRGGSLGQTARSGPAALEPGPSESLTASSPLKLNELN

SMILES	Ki [2]	Agonist activity % [1]
CCCCCCCCC(O)c1ccc2ccc(CCCCCC(=O)O)nc2c1 (centres undefined)	2800 nM	58%
CCCCCCCCC(O)/C=C/c1cccc(CC(O)c2cccc(C(=O)[O-])c2)n1.[Li+] (centres undefined)	–	86%
CCCCOc1cccc(C(O)CCc2cccc(CC(O)c3cccc(C(=O)[O-])c3)n2)c1.[Li+] (centres undefined)	1000 nM	4%
CCCCCCCCC(O)c1ccc2ccc(CSc3cccc(C(=O)[O-])c3)cc2c1.[Li+] (centres undefined)	9000 nM	23%
CCCCCCCCC(O)c1ccc2ccc(/C=C/CCCC(=O)O)nc2c1 (centres undefined)	1400 nM	45%
CCCCC/C=C\C[C@H](O)/C=C/c1cccc(C[C@H](O)CCCCO)n1	700 nM	100%
CCCCCCCCC(O)c1ccc2ccc(CC(O)CCCC(=O)O)nc2c1 (centres undefined)	900 nM	63%

More lines, main results first:

Ki [2]	SMILES	Agonist activity % [1]
600 nM	CCCCCCCCC(O)c1ccc2ccc(CSc3cccc(C(=O)O)c3)nc2c1 (centres undefined)	85%
500 nM	CCCCCCCCC(O)c1ccc2ccc(C[S+]([O-])c3cccc(C(=O)[O-])c3)cc2c1.[Li+] (centres undefined)	56%
60 nM	CCCCCCCCC(O)CCc1cccc(CC(O)c2cccc(C(=O)[O-])c2)n1.[Li+] (centres undefined)	84%
100 nM	CCCCCCCCC(O)c1ccc2ccc(CCc3cccc(C(=O)[O-])c3)nc2c1.[Li+] (centres undefined)	66%
10 nM	CCCCCCCCC(O)c1ccc2ccc(CC(O)c3cccc(C(=O)[O-])c3)nc2c1.[Li+] (centres undefined)	74%
3 nM	CCCCOc1cccc(C(O)/C=C/c2cccc(CC(O)c3cccc(C(=O)[O-])c3)n2)c1.[Li+] (centres undefined)	56%
140 nM	CCCCCCCCC(O)c1ccc2ccc(C[S+]([O-])c3cccc(C(=O)O)c3)nc2c1 (centres undefined)	98%
50 nM	CCCCCCCC[C@@H](O)c1ccc2ccc(CCc3cccc(C(=O)[O-])c3)nc2c1.[Li+]	56%
